Tested on: not listed separately
Assay: Intrinsic clearance in CD1 rat liver microsomes at 1 uM after 30 mins
Type: ADME, Microsome
Settings: read-out: CLH

SMILES	microsomal CLint at 1 µM [µL/min/mg]
O=C(Nc1ccc(F)cc1)N1Cc2ccccc2C1c1ccc(C(F)(F)F)cc1 (stereo unspecified)	64
O=C(Nc1ccc(F)cc1)N1CCCCC1c1ccc(C(F)(F)F)cc1 (stereo unspecified)	285
FC(F)(F)c1ccc(C2NCCc3sccc32)cc1 (stereo unspecified)	> 399
O=C(Nc1ccc(Cl)cc1)N1CCc2sccc2C1c1ccc(C(F)(F)F)cc1 (stereo unspecified)	162
O=C(Nc1ccccc1)N1CCc2sccc2C1c1ccc(Cl)cc1 (stereo unspecified)	> 399
O=C(Nc1ccccc1)N1CCc2sccc2C1c1ccccc1C(F)(F)F (stereo unspecified)	> 399
O=C(Nc1ccc(F)cc1)N1CCc2ccc(F)cc2C1c1ccc(C(F)(F)F)cc1 (stereo unspecified)	34
O=C(Nc1ccc(F)cc1)N1CCn2cccc2C1c1ccc(C(F)(F)F)cc1 (stereo unspecified)	123
CCCC1c2ccsc2CCN1C(=O)Nc1ccc(Cl)cc1 (stereo unspecified)	> 399
FC(F)(F)c1ccc(C2c3ccsc3CCN2Cc2ccccc2)cc1 (stereo unspecified)	> 399
CC(C)C(=O)N1CCc2sccc2C1c1ccc(C(F)(F)F)cc1 (stereo unspecified)	> 399
O=C(Nc1ccc(F)cc1)N1CCc2nc[nH]c2C1c1ccc(C(F)(F)F)cc1 (stereo unspecified)	23
COc1ccc(NC(=O)N2CCc3sccc3C2c2ccc(C(F)(F)F)cc2)cc1 (stereo unspecified)	203
O=C(Nc1ccccc1)N1CCc2sccc2C1c1ccccc1Cl (stereo unspecified)	> 399
O=C(N1CCOCC1)N1CCc2sccc2C1c1ccc(C(F)(F)F)cc1 (stereo unspecified)	> 399
O=C(NC1CC1)N1CCc2sccc2C1c1ccc(C(F)(F)F)cc1 (stereo unspecified)	> 399
O=C(Nc1ccc(F)cc1)N1CCc2ccoc2C1c1ccc(C(F)(F)F)cc1 (stereo unspecified)	164
O=C(Nc1ccc(F)cc1)N1CCc2c(F)cccc2C1c1ccc(C(F)(F)F)cc1 (stereo unspecified)	48
O=C(Nc1ccccc1)N1CCc2sccc2C1c1cccc(Cl)c1 (stereo unspecified)	> 399
CCCC1c2ccsc2CCN1C(=O)Nc1ccccc1 (stereo unspecified)	> 399
Cn1cnc2c1CCN(C(=O)Nc1ccc(F)cc1)C2c1ccc(C(F)(F)F)cc1 (stereo unspecified)	36
O=C(c1cccc(F)c1)N1CCc2sccc2C1c1ccc(C(F)(F)F)cc1 (stereo unspecified)	> 399

Target: Transient receptor potential cation channel subfamily M member 8 (Rattus norvegicus, UniProt Q8R455)
Assay: Antagonist activity at rat TRPM8 expressed in CHO cells assessed as inhibition of icilin-induced Ca2+ influx incubated 2.5 mins prior icilin induction by flash luminometry
Type: functional, cell-based
Settings: not given
In short: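 CHO cells stably expressing rat TRPM8 under a tetracycline-inducible T-REx system, co-transfected with aequorin. Seeded 24 h before assay; expression induced with 0.5 μg/mL tetracycline. Luminescence was read on a CCD-camera luminometer.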

Transient receptor potential cation channel subfamily M member 8, sequence (Q8R455 whole entry): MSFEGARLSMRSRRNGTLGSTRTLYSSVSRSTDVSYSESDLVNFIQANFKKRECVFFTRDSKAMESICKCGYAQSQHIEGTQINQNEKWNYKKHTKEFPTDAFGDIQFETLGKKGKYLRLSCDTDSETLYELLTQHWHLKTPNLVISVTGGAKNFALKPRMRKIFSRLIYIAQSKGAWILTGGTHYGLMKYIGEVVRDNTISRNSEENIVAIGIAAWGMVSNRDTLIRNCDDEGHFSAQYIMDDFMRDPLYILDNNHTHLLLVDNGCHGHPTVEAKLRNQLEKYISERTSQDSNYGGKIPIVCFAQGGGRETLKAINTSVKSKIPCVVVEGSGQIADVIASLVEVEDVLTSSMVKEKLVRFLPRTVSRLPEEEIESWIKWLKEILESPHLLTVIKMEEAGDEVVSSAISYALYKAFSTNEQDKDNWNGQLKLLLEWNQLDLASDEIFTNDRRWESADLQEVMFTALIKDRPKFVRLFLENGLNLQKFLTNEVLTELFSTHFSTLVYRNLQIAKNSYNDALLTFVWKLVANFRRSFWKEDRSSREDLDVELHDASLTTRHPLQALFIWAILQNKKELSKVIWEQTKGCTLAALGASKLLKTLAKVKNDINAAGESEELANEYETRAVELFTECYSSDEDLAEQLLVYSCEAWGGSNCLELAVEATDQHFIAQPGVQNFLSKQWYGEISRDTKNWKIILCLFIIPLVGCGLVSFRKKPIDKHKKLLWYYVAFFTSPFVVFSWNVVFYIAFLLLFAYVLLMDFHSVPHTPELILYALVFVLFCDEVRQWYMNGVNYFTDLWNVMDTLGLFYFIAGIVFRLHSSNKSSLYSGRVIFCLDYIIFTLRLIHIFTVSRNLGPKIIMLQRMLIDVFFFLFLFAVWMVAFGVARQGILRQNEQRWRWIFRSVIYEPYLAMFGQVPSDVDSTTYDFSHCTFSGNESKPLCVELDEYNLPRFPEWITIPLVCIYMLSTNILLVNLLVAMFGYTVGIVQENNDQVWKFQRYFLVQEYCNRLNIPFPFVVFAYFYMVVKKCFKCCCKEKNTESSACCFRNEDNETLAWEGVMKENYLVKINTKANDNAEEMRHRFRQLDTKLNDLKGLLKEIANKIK

SMILES	IC50 [nM]
CC(C)CN1CCc2sccc2C1c1ccc(C(F)(F)F)cc1 (stereo unspecified)	> 20000
CC1c2ccsc2CCN1C(=O)Nc1ccccc1 (stereo unspecified)	6800
O=C(Nc1ccc(F)cc1)N1Cc2ccccc2C1c1ccc(C(F)(F)F)cc1 (stereo unspecified)	340
O=C(Nc1ccc(F)cc1)N1CCCCC1c1ccc(C(F)(F)F)cc1 (stereo unspecified)	2660
FC(F)(F)c1ccc(C2NCCc3sccc32)cc1 (stereo unspecified)	> 20000
O=C(Nc1ccc(Cl)cc1)N1CCc2sccc2C1c1ccc(C(F)(F)F)cc1 (stereo unspecified)	1630
O=C(Nc1ccccc1)N1CCc2sccc2C1c1ccc(Cl)cc1 (stereo unspecified)	560
O=C(Nc1ccccc1)N1CCc2sccc2C1c1ccccc1C(F)(F)F (stereo unspecified)	240
O=C(Nc1ccc(F)cc1)N1CCc2ccc(F)cc2C1c1ccc(C(F)(F)F)cc1 (stereo unspecified)	190
O=C(Nc1ccc(F)cc1)N1CCn2cccc2C1c1ccc(C(F)(F)F)cc1 (stereo unspecified)	180
CCCC1c2ccsc2CCN1C(=O)Nc1ccc(Cl)cc1 (stereo unspecified)	1390
FC(F)(F)c1ccc(C2c3ccsc3CCN2Cc2ccccc2)cc1 (stereo unspecified)	> 20000
CC(C)C(=O)N1CCc2sccc2C1c1ccc(C(F)(F)F)cc1 (stereo unspecified)	1260
O=C(Nc1ccc(F)cc1)N1CCc2nc[nH]c2C1c1ccc(C(F)(F)F)cc1 (stereo unspecified)	1430
COc1ccc(NC(=O)N2CCc3sccc3C2c2ccc(C(F)(F)F)cc2)cc1 (stereo unspecified)	2320
O=C(Nc1ccccc1)N1CCc2sccc2C1c1ccccc1Cl (stereo unspecified)	140
O=C(N1CCOCC1)N1CCc2sccc2C1c1ccc(C(F)(F)F)cc1 (stereo unspecified)	> 20000
O=C(NC1CC1)N1CCc2sccc2C1c1ccc(C(F)(F)F)cc1 (stereo unspecified)	1210
O=C(Nc1ccc(F)cc1)N1CCc2ccoc2C1c1ccc(C(F)(F)F)cc1 (stereo unspecified)	230
O=C(Nc1ccc(F)cc1)N1CCc2c(F)cccc2C1c1ccc(C(F)(F)F)cc1 (stereo unspecified)	100
O=C(Nc1ccccc1)N1CCc2sccc2C1c1cccc(Cl)c1 (stereo unspecified)	2890
CCCC1c2ccsc2CCN1C(=O)Nc1ccccc1 (stereo unspecified)	293
Cn1cnc2c1CCN(C(=O)Nc1ccc(F)cc1)C2c1ccc(C(F)(F)F)cc1 (stereo unspecified)	260
O=C(c1cccc(F)c1)N1CCc2sccc2C1c1ccc(C(F)(F)F)cc1 (stereo unspecified)	> 20000

Reference: ChEMBL document CHEMBL2029325, “Fused piperidines as a novel class of potent and orally available transient receptor potential melastatin type 8 (TRPM8) antagonists” (J Med Chem, 2012)
